Screening results (PubChem BioAssay)
This is a sample that favours compounds with a hit; in the whole collection about 1% have one here.
PglD DTNB: blocks C. jejuni PglD acetyltransferase activity. purified PglD enzyme, DTNB colorimetric CoA detection. inhibition, % at 12.5 µM. 360,000 compounds, 0.098% hits. AID 602405; in the data active means inhibition above about 16%, passing the limit was not always enough
PDI turbidity: PDI (human) enzyme inhibition; P07237; PDI insulin aggregation turbidity, A650, 90 min; inhibition, % at 10 µM; 350,000 compounds, 0.052% hits;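 active means mean inhibition across replicates of 30% or more, whatever share of single replicates reach that level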
Target sequence (P07237 whole entry, looked up): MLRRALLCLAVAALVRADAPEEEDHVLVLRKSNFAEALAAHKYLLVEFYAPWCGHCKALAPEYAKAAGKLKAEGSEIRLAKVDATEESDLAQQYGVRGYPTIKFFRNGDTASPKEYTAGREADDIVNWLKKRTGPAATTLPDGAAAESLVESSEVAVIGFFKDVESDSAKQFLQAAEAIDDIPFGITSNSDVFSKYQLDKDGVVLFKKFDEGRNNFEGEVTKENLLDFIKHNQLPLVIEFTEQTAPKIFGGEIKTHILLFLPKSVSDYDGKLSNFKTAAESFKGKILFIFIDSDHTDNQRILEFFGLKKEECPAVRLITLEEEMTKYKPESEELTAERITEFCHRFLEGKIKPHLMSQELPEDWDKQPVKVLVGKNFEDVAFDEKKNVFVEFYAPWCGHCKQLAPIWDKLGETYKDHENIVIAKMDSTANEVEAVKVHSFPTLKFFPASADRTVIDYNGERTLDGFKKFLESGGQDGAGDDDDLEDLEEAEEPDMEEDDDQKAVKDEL
VIM-2 inhibitor: blocks Pseudomonas aeruginosa VIM-2 metallo-beta-lactamase | 290,000 compounds, 0.89% hits | purified VIM-2, nitrocefin hydrolysis, epi-absorbance fluorescence | inhibition, % at 5.6 µM;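 active means inhibition above the mean of all tested compounds plus 3 SD, cutoff set per screening run, cut at about 7.5% in these data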;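 further: red hydrolysis product quenches plate fluorescence so inhibitors raise well fluorescence; 0% = enzyme with DMSO and 100% = DMSO without enzyme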
IMP-1 inhibitor: blocks Pseudomonas aeruginosa IMP-1 metallo-beta-lactamase; AID 1556; inhibition, % at 5.6 µM; purified IMP-1, nitrocefin hydrolysis, epi-absorbance fluorescence; 290,000 compounds, 0.45% hits;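 active means inhibition above the mean plus 3 SD of all compounds in the same screening run, cut at about 4.5% in these data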;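 further: 0% = IMP-1 with DMSO and 100% = DMSO wells lacking enzyme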
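System: Purified IMP-1 | Read-out basis: Percent enzyme inhibition | Controls: IMP-1 with DMSO as 0%, enzyme-free DMSO as 100% | Replicates: One well per compound | Doses: 5.6 µM nominal single concentration | Detection: Epi-absorbance fluorescence, 480 nm excitation, 530 nm emission | Incubation: 25 °C, 15 min preincubation, 25 min reaction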
ERp5 block: inhibitors of human ERp5 | 350,000 compounds, 0.05% hits | ERp5 insulin aggregation, absorbance 650 nm, 90 min | inhibition, % at 9.99 µM | Q15084 | AID 651711;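 active means mean replicate inhibition above about 25%, with every replicate also reaching it, limit read from the data, passing the limit was not always enough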
PvdQ inh: P. aeruginosa PvdQ acylase inhibition; purified PvdQ acylase, fluorescence plate reader; inhibition, % at 10 µM; 340,000 compounds, 0.063% hits; AID 488965; in the data active means inhibition above about 30%, passing the limit was not always enough;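 further: 0% = vehicle neutral wells and 100% = reference inhibitor wells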
PglD inh SP: blocks Campylobacter jejuni PglD acetyltransferase activity; shares compounds with PglD DTNB; Purified C. jejuni PglD, DTNB absorbance 412 nm; inhibition, % at 20 µM; 320 tested, under 10 active; AID 743156;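 active means mean inhibition across replicates of at least 20% with every single replicate also at 20% or more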;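 further: initial rate of CoA release by acetyl transfer from AcCoA to the UDP-4-amino sugar; 0% = median of neutral control wells and 100% = median of positive control wells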
Numbers without * were called inactive; . = no result shown.

SMILES | PglD DTNB | PDI turbidity | VIM-2 inhibitor | IMP-1 inhibitor | ERp5 block | PvdQ inh | PglD inh SP
CC(=O)c1cccc(NC(=O)NCc2cccnc2)c1 | 22* | 11 | -2 | -2 | -2 | -6 | 2
COc1ccc([N+](=O)[O-])cc1NC(=O)CCN1CCOCC1 | 21* | 3 | -3 | -2 | -2 | -12 | -4
O=C(CCCCCCC(=O)NCc1ccccc1)NCc1ccccc1 | 84* | -7 | 0 | -4 | -1 | -8 | -13
COc1ccc2c3c([nH]c2c1)[C@@H](CO)N(C(=O)C1CCCCC1)CC31CN(C(=O)NC(C)C)C1 | . | . | . | . | 1 | . | .
CO[C@H]1CN(C)C(=O)c2ccc(NS(=O)(=O)c3ccc(Cl)cc3)cc2OC[C@H](C)N(C)C[C@@H]1C | . | . | . | . | 8 | . | .
COc1ccc2c3c(n(C)c2c1)[C@@H](CO)N(C(=O)c1cnccn1)CC31CCN(C(=O)c2cnccn2)CC1 | . | . | . | . | 13 | . | .
CCOC(=O)Cc1nnc(NC(=O)CSc2ccc(C)cc2)s1 | -2 | -2 | 0 | -2 | . | -7 | .
COc1ccccc1-c1nnc(SCc2ccccn2)n1C | 62* | 11 | -3 | -4 | . | -4 | -3
CN1CCN(CC(O)COc2ccc(OCC(O)CN3CCN(C)CC3)cc2)CC1 (stereo unspecified) | -1 | 0 | -1 | 1 | . | -6 | .
O=C(NCCN1CCCCC1)Nc1ccc(F)cc1F | 24* | 0 | -2 | -3 | 1 | -14 | 7
COc1cc(/C=C2\SC(=S)N(C(C(=O)O)c3ccccc3)C2=O)cc(OC)c1OC (stereo unspecified) | -13 | 2 | 1 | -2 | -4 | 6 | .
CCNC(=O)C1CC(=O)N(Cc2ccc3c(c2)OCO3)C(=Nc2ccc(OCC)cc2)S1 (stereo unspecified) | 24* | -3 | -3 | -2 | . | -13 | -7
Oc1cc2c(cc1CN1CCN(c3cccc(C(F)(F)F)c3)CC1)CCC2 | 55* | 3 | -2 | -2 | . | -6 | 1
Cc1ccccc1OCC(=O)N/N=C/c1cc2ccccc2nc1Cl | 26* | 10 | 0 | 0 | . | -12 | 3
COC(=O)C[C@H]1CC[C@H]2[C@@H](COc3ccc(NC(=O)c4cccs4)cc3C(=O)N2C)O1 | . | . | . | . | 1 | . | .
Cc1ccc(-c2nn3nnnc3c3ccccc23)cc1C | 8 | 3 | 0 | 0 | . | -15 | .
CC(C)NC(=O)Nc1ccc2c(c1)C(=O)N([C@H](C)CO)C[C@H](C)[C@@H](CN(C)C(=O)c1ccncc1)OCCCC[C@H](C)O2 | 2 | . | . | . | -2 | . | .
Cc1noc(C)c1S(=O)(=O)Nc1ccc2c(c1)C(=O)N([C@@H](C)CO)C[C@@H](C)[C@@H](CN(C)Cc1ccc(C(F)(F)F)cc1)OCCCC[C@@H](C)O2 | -1 | . | . | . | 2 | . | .
CC(C)(C)C(=O)C1=C(O)C(=O)N(Cc2ccccc2)C1c1ccccc1F (stereo unspecified) | 73* | -5 | -2 | -3 | 1 | -6 | -11
